Laboratory results taken from ChEMBL document CHEMBL1629653, “CMY-31 and CMY-36 cephalosporinases encoded by ColE1-like plasmids” (Antimicrob Agents Chemother, 2009).

Columns and labels:
[1] = substrate: O=C(Cc1cccs1)N[C@@H]1C(=O)N2C(C(=O)O)=C(/C=C/c3ccc([N+](=O)[O-])cc3[N+](=O)[O-])CS[C@H]12; assay: (§1) Ratio of Kcat to Km for Klebsiella pneumoniae cephalosporinase CMY-36 by spectrophotometry
Procedure, shortened: (§2)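 CMY β-lactamases purified from sonicated, ultracentrifuge-clarified extracts of E. coli DH5α clones (pB-cmy36, pB-cmy2) by Q- then S-Sepharose ion exchange (>90% pure by SDS-PAGE); steady-state hydrolysis kinetics measured spectrophotometrically, CMY-2 run in parallel.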

[2] = substrate: CC1(C)S[C@@H]2[C@H](NC(=O)Cc3ccccc3)C(=O)N2[C@H]1C(=O)O; assay: as §1; procedure, shortened: as §2
[3] = substrate: O=C(Cc1cccs1)N[C@@H]1C(=O)N2C(C(=O)[O-])=C(C[n+]3ccccc3)CS[C@H]12; assay: as §1; procedure, shortened: as §2
[4] = substrate: O=C(Cc1cccs1)N[C@@H]1C(=O)N2C(C(=O)O)=C(/C=C/c3ccc([N+](=O)[O-])cc3[N+](=O)[O-])CS[C@H]12; assay: (§3) Activity of Klebsiella pneumoniae HP205 cephalosporinase CMY-36 by spectrophotometry; procedure, shortened: as §2
[5] = substrate: CC1(C)S[C@@H]2[C@H](NC(=O)Cc3ccccc3)C(=O)N2[C@H]1C(=O)O; assay: as §3; procedure, shortened: as §2
[6] = substrate: CO/N=C(\C(=O)N[C@@H]1C(=O)N2C(C(=O)O)=C(COC(C)=O)CS[C@H]12)c1csc(N)n1; assay: as §3; procedure, shortened: as §2
[7] = substrate: O=C(Cc1cccs1)N[C@@H]1C(=O)N2C(C(=O)[O-])=C(C[n+]3ccccc3)CS[C@H]12; assay: as §3; procedure, shortened: as §2
[8] = substrate: O=C(Cc1cccs1)N[C@@H]1C(=O)N2C(C(=O)O)=C(/C=C/c3ccc([N+](=O)[O-])cc3[N+](=O)[O-])CS[C@H]12; details: Salmonella enterica subsp. enterica serovar Newport; AM17274
[9] = substrate: CC1(C)S[C@@H]2[C@H](NC(=O)Cc3ccccc3)C(=O)N2[C@H]1C(=O)O; details: Salmonella enterica subsp. enterica serovar Newport; AM17274
[10] = substrate: CO/N=C(\C(=O)N[C@@H]1C(=O)N2C(C(=O)O)=C(COC(C)=O)CS[C@H]12)c1csc(N)n1; details: Salmonella enterica subsp. enterica serovar Newport; AM17274
[11] = substrate: O=C(Cc1cccs1)N[C@@H]1C(=O)N2C(C(=O)[O-])=C(C[n+]3ccccc3)CS[C@H]12; details: Salmonella enterica subsp. enterica serovar Newport; AM17274
[12] = substrate: O=C(Cc1cccs1)N[C@@H]1C(=O)N2C(C(=O)O)=C(/C=C/c3ccc([N+](=O)[O-])cc3[N+](=O)[O-])CS[C@H]12; details: Salmonella enterica subsp. enterica serovar Newport; AM17274; remark: listed apart in the source
[13] = substrate: CC1(C)S[C@@H]2[C@H](NC(=O)Cc3ccccc3)C(=O)N2[C@H]1C(=O)O; details: Salmonella enterica subsp. enterica serovar Newport; AM17274; remark: listed apart in the source
[14] = substrate: O=C(Cc1cccs1)N[C@@H]1C(=O)N2C(C(=O)[O-])=C(C[n+]3ccccc3)CS[C@H]12; details: Salmonella enterica subsp. enterica serovar Newport; AM17274; remark: listed apart in the source

B1: Class C beta-lactamase CMY-36 (Klebsiella pneumoniae), Q48435 (protein)
chain: MMKKSLCCALLLTASFSTFAAAKTEQQIADIVNRTITPLMQEQAIPGMAVAVIYQGKPYYFTWGKADIANNHPVTQQTLFELGSVSKTFNGVLGGDCIARGEIKLSDPVTKYWPELTGKQWQGIRLLHLATYTAGGLPLQIPDDVRDKAALLHFYQNWQPQWTPGAKRLYANSSIGLFGALAVKPSGMSYEEAMTRRVLQPLKLAHTWITVPENEQKDYAWGYREGKPVHVSPGQLDAEAYGVKSSVIDMARWVQANMDASHVQEKTLQQGIALAQSRYWRIGDMYQGLGWEMLNWPLKADSIINGSDSKVALAALPAVEVNPPAPAVKASWVHKTGSTGGFGSYVAFVPEKNLGIVMLANKSYPNPVRVEAAWRILEKLQ
- kcat/Km [1]: 125 µM⁻¹ s⁻¹
- kcat/Km [2]: 30.3 µM⁻¹ s⁻¹
- kcat/Km [3]: 2.4 µM⁻¹ s⁻¹
- Km [4]: 7.3 µM
- kcat [4]: 910 s⁻¹
- Km [5]: 0.3 µM
- kcat [5]: 9.1 s⁻¹
- kcat [6]: < 0.01 s⁻¹
- Km [7]: 150 µM
- kcat [7]: 360 s⁻¹

B2: Efflux transporter (Salmonella newport), Q3S5C3 (protein)
chain: MSWIVLLIAGLLEVVWAIGLKYTHGFTRLTPSIITIAAMIVSIAMLSWAMRTLPVGTAYAVWTGIGAVGAAITGILLLGESASPARLLSLGLIVAGIIGLKLSTH
- Km [8]: 10 µM
- kcat [8]: 960 s⁻¹
- Km [9]: 0.3 µM
- kcat [9]: 7.7 s⁻¹
- kcat [10]: < 0.01 s⁻¹
- kcat [11]: 310 s⁻¹
- kcat/Km [12]: 96 µM⁻¹ s⁻¹
- kcat/Km [13]: 25.7 µM⁻¹ s⁻¹
- kcat/Km [14]: 2.1 µM⁻¹ s⁻¹
